# Assay results from ChEMBL document CHEMBL1121418, “Synthesis of syn and anti isomers of 6-[[(hydroxyimino)phenyl]methyl]-1-[(1-methylethyl)sulfonyl]-1H-benzimidazol-2-amine. Inhibitors of rhinovirus multiplication” (1980).
# Key:
# HeLa [1] = assay: Percent reduction of plaque formation by rhinovirus type 20 in HeLa cells at conc. 0.02 ug/mL.; assay type: functional, Homo sapiens
# Outline: (§1)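 Virus was adsorbed onto confluent monolayers for 1 h at room temperature. Monolayers were overlaid with a 1:1 mix of 1% agarose and 2× MEM (Earle's salts, 2.5% FBS) containing compound, diluted from a 10000 μg/mL Me2SO stock. Flasks were incubated at 32 °C until control plaques reached 2–10 mm. Cells were then fixed in 10% formalin–2% sodium acetate and stained with crystal violet, and plaques were counted. Counts from duplicate flasks were averaged.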
# HeLa [2] = assay: Dose required to prevent rhinovirus type 48 plaque formation in HeLa cells by 50%ug/mL of agar overlay; assay type: functional; conditions: Homo sapiens, read-out: ID50 (the source's name)
# Outline: (§2)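 Confluent monolayers were infected with diluted virus and allowed to adsorb for 1 h at room temperature. They were then overlaid with 1% agarose mixed 1:1 with 2× MEM (Earle's salts, 2.5% FBS), containing compound diluted from a 10000 μg/mL Me2SO stock. Incubation was at 32 °C until control plaques reached 2–10 mm. Cells were fixed with formalin–sodium acetate and stained with crystal violet, and plaques were counted. Duplicate flasks were averaged, and ID50 was estimated by plotting results between 10% and 90% inhibition.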
# HeLa [3] = assay: Tested in plaque-reduction assay with rhinovirus type 20 at indicated concentration. and the number of plaque formed was reported at conc. 0.17 ug/mL; assay type: functional, Homo sapiens; outline: as §1
# HeLa [4] = assay: Tested in plaque-reduction assay with rhinovirus type 20 at indicated concentration. and the number of plaque formed was reported at conc. 0.75 ug/mL; assay type: functional, Homo sapiens; outline: as §1
# HeLa [5] = assay: Dose required to prevent rhinovirus type 69 plaque formation in HeLa cells by 50%ug/mL of agar overlay; assay type: functional; conditions: Homo sapiens, read-out: ID50 (the source's name); outline: as §2
# HeLa [6] = assay: Dose required to prevent rhinovirus type 37 plaque formation in HeLa cells by 50%ug/mL of agar overlay; assay type: functional; conditions: Homo sapiens, read-out: ID50 (the source's name)
# Outline: (§3)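 Confluent monolayers in flasks received 0.3 mL of diluted virus and adsorbed 1 h at room temperature. They were then overlaid with 1% agarose plus 2× MEM (Earle's salts, 2.5% FBS, penicillin, streptomycin) containing compound diluted from a 10000 μg/mL Me₂SO stock. Flasks were held at 32 °C until control plaques reached 2–10 mm, then fixed with formalin-acetate and stained with crystal violet. Plaques were counted in duplicate flasks and averaged, and ID₅₀ was estimated by plotting the 10–90% inhibition points.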
# HeLa [7] = assay: Percent reduction of plaque formation by rhinovirus type 20 in HeLa cells at conc. 0.04 ug/mL.; assay type: functional, Homo sapiens; outline: as §1
# HeLa [8] = assay: Dose required to prevent rhinovirus type 72 plaque formation in HeLa cells by 50%ug/mL of agar overlay; assay type: functional; conditions: Homo sapiens, read-out: ID50 (the source's name); outline: as §2
# HeLa [9] = assay: Dose required to prevent rhinovirus type 15 plaque formation in HeLa cells by 50%ug/mL of agar overlay; assay type: functional; conditions: Homo sapiens, read-out: ID50 (the source's name); outline: as §2
# HeLa [10] = assay: Tested in plaque-reduction assay with rhinovirus type 20 at indicated concentration. and the number of plaque formed was reported at conc. 0.04 ug/mL; assay type: functional, Homo sapiens; outline: as §1
# HeLa [11] = assay: Tested in plaque-reduction assay with rhinovirus type 20 at indicated concentration. and the number of plaque formed was reported at conc. 0.08 ug/mL; assay type: functional, Homo sapiens; outline: as §1
# HeLa [12] = assay: Dose required to prevent rhinovirus type 65 plaque formation in HeLa cells by 50%ug/mL of agar overlay; assay type: functional; conditions: Homo sapiens, read-out: ID50 (the source's name); outline: as §2
# HeLa [13] = assay: Tested in plaque-reduction assay with rhinovirus type 20 at indicated concentration. and the number of plaque formed was reported at conc. 0.00 ug/mL; assay type: functional, Homo sapiens; outline: as §1
# HeLa [14] = assay: Tested in plaque-reduction assay with rhinovirus type 20 at indicated concentration. and the number of plaque formed was reported at conc. 0.35 ug/mL; assay type: functional, Homo sapiens; outline: as §1
# HeLa [15] = assay: Percent reduction of plaque formation by rhinovirus type 20 in HeLa cells at conc. 0.00 ug/mL.; assay type: functional, Homo sapiens; outline: as §1
# HeLa [16] = assay: Dose required to prevent rhinovirus type 33 plaque formation in HeLa cells by 50%ug/mL of agar overlay; assay type: functional; conditions: Homo sapiens, read-out: ID50 (the source's name); outline: as §2
# HeLa [17] = assay: Tested in plaque-reduction assay with rhinovirus type 20 at indicated concentration. and the number of plaque formed was reported at conc. 0.02 ug/mL; assay type: functional, Homo sapiens; outline: as §1
# HeLa [18] = assay: Percent reduction of plaque formation by rhinovirus type 20 in HeLa cells at conc. 0.35 ug/mL.; assay type: functional, Homo sapiens; outline: as §1
# HeLa [19] = assay: Dose required to prevent rhinovirus type 50 plaque formation in HeLa cells by 50%ug/mL of agar overlay; assay type: functional; conditions: Homo sapiens, read-out: ID50 (the source's name); outline: as §3
# HeLa [20] = assay: Dose required to prevent rhinovirus type 61 plaque formation in HeLa cells by 50%ug/mL of agar overlay; assay type: functional; conditions: Homo sapiens, read-out: ID50 (the source's name); outline: as §2
# HeLa [21] = assay: Dose required to prevent rhinovirus type 3 plaque formation in HeLa cells by 50%ug/mL of agar overlay; assay type: functional; conditions: Homo sapiens, read-out: ID50 (the source's name); outline: as §3
# HeLa [22] = assay: Percent reduction of plaque formation by rhinovirus type 20 in HeLa cells at conc. 0.75 ug/mL.; assay type: functional, Homo sapiens; outline: as §1
# HeLa [23] = assay: Dose required to prevent rhinovirus type 20 plaque formation in HeLa cells by 50%ug/mL of agar overlay; assay type: functional; conditions: Homo sapiens, read-out: ID50 (the source's name); outline: as §2
# HeLa [24] = assay: Dose required to prevent rhinovirus type 32 plaque formation in HeLa cells by 50%ug/mL of agar overlay; assay type: functional; conditions: Homo sapiens, read-out: ID50 (the source's name); outline: as §2
# HeLa [25] = assay: Percent reduction of plaque formation by rhinovirus type 20 in HeLa cells at conc. 0.08 ug/mL.; assay type: functional, Homo sapiens; outline: as §1
# HeLa [26] = assay: Percent reduction of plaque formation by rhinovirus type 20 in HeLa cells at conc. 0.17 ug/mL.; assay type: functional, Homo sapiens; outline: as §1
# HeLa [27] = assay: Dose required to prevent rhinovirus type 16 plaque formation in HeLa cells by 50%ug/mL of agar overlay; assay type: functional; conditions: Homo sapiens, read-out: ID50 (the source's name); outline: as §2
# HeLa [28] = assay: Dose required to prevent rhinovirus type 14 plaque formation in HeLa cells by 50%ug/mL of agar overlay; assay type: functional, Homo sapiens; outline: as §2
# HeLa [29] = assay: Percent reduction of plaque formation by rhinovirus type 20 in HeLa cells at conc. 1.5 ug/mL.; assay type: functional, Homo sapiens; outline: as §1
# HeLa [30] = assay: Tested in plaque-reduction assay with rhinovirus type 20 at indicated concentration. and the number of plaque formed was reported at conc. 3.0 ug/mL; assay type: functional, Homo sapiens; outline: as §1
# HeLa [31] = assay: Dose required to prevent rhinovirus type 70 plaque formation in HeLa cells by 50%ug/mL of agar overlay; assay type: functional; conditions: Homo sapiens, read-out: ID50 (the source's name); outline: as §3
# HeLa [32] = assay: Tested in plaque-reduction assay with rhinovirus type 20 at indicated concentration. and the number of plaque formed was reported at conc. 1.5 ug/mL; assay type: functional, Homo sapiens; outline: as §1
# HeLa [33] = assay: Percent reduction of plaque formation by rhinovirus type 20 in HeLa cells at conc. 3.0 ug/mL.; assay type: functional, Homo sapiens; outline: as §1
SMILES,IC50 (HeLa [2]) [µg/mL],No. of plaques (HeLa [3]),No. of plaques (HeLa [4]),IC50 (HeLa [5]) [µg/mL],IC50 (HeLa [6]) [µg/mL],IC50 (HeLa [8]) [µg/mL],IC50 (HeLa [9]) [µg/mL],No. of plaques (HeLa [11]),IC50 (HeLa [12]) [µg/mL],No. of plaques (HeLa [13]),No. of plaques (HeLa [14]),Reduction (HeLa [15]) [%],IC50 (HeLa [16]) [µg/mL],Reduction (HeLa [18]) [%],IC50 (HeLa [19]) [µg/mL],IC50 (HeLa [20]) [µg/mL],IC50 (HeLa [21]) [µg/mL],Reduction (HeLa [22]) [%],IC50 (HeLa [23]) [µg/mL],IC50 (HeLa [24]) [µg/mL],further results
CC(C)S(=O)(=O)n1c(N)nc2ccc(/C(=N/O)c3ccccc3)cc21 [ENVIROXIME],0.03,0,0,0.01,0.04,0.03,0.02,0,> 0.01,153,0,0,0.01,100,> 0.01,0.01,0.04,100,0.02,0.01,Reduction (HeLa [1]): 55%; Reduction (HeLa [7]): 87%; No. of plaques (HeLa [10]): 18; No. of plaques (HeLa [17]): 68; Reduction (HeLa [25]): 100%; Reduction (HeLa [26]): 100%; IC50 (HeLa [27]): 0.02 µg/mL; ID50 (HeLa [28]): 0.03 pug ml-1
CC(C)S(=O)(=O)n1c(N)nc2ccc(/C(=N\O)c3ccccc3)cc21 [ZINVIROXIME],0.28,87,0,0.08,0.25,0.3,0.14,127,0.07,153,49,0,0.1,67,0.12,0.07,0.37,100,0.19,0.13,"Reduction (HeLa [29]): 100%; No. of plaques (HeLa [30]): 0; IC50 (HeLa [31]): 0.06 µg/mL; No. of plaques (HeLa [32]): 0; Reduction (HeLa [25]): 16%; Reduction (HeLa [26]): 50%; IC50 (HeLa [27]): 0.16 µg/mL; IC50 (HeLa [28]; Homo sapiens, HeLa, read-out: ID50 (the source's name)): 0.36 µg/mL; Reduction (HeLa [33]): 100%"
